Reference: ChEMBL document CHEMBL1142938 (J Med Chem, 2007)

Key:
[1] = target: T1, Adenosine receptor A1 (Homo sapiens, UniProt P30542); assay: Displacement of [3H]CCPA from human recombinant adenosine A1 receptor expressed in CHO cells; type: cell-based
T1 sequence (P30542 whole entry): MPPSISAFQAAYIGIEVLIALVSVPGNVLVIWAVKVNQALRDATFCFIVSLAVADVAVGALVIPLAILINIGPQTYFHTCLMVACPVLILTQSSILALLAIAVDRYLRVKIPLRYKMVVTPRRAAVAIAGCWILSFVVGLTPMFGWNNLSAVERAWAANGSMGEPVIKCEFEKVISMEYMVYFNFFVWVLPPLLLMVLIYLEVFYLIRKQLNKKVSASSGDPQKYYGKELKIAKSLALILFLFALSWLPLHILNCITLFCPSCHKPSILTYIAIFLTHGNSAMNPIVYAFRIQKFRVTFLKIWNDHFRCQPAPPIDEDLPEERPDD

[2] = target: Adenosine receptor A2a (Homo sapiens, UniProt P29274); assay: Displacement of [3H]NECA from human recombinant adenosine A2A receptor expressed in CHO cells; type: cell-based
Sequence of Adenosine receptor A2a (P29274 whole entry): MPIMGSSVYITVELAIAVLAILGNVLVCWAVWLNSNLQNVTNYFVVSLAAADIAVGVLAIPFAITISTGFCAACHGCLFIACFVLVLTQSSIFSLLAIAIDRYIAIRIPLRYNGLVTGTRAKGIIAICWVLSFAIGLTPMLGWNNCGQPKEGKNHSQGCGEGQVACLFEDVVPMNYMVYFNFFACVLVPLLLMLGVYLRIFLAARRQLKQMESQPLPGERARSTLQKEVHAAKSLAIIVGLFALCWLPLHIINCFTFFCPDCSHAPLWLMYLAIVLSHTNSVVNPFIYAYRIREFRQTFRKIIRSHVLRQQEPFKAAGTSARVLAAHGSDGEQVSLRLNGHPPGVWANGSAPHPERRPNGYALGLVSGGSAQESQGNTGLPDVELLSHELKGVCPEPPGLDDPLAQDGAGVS
Procedure, shortened: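 Competition binding with [3H]NECA at 30 nM on stably transfected CHO cells. Nonspecific binding defined with 1 mM theophylline. Dissociation constants (Ki) obtained by nonlinear curve fitting.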

[3] = target: T2, Adenosine receptor A3 (Homo sapiens, UniProt P0DMS8); assay: Displacement of [3H]NECA from human recombinant adenosine A3 receptor expressed in CHO cells; type: cell-based
T2 sequence (P0DMS8 whole entry): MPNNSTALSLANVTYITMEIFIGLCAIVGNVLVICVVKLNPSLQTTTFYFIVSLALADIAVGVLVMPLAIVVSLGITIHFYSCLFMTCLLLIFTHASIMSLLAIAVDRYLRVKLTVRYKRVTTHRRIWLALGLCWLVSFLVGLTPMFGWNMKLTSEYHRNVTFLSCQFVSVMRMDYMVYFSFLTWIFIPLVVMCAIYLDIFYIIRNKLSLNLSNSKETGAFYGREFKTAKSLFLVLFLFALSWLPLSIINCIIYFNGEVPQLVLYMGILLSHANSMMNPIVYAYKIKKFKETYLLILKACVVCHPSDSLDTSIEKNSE
Procedure, shortened: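 [3H]NECA used at 10 nM as radioligand in competition experiments, stably transfected CHO cells. Nonspecific binding defined with 1 mM theophylline. Ki from nonlinear curve fitting.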

[4] = target: Adenosine receptors; A1 & A3 (Homo sapiens) (UniProt P30542+P0DMS8); assay: Selectivity for human adenosine A3 receptor over human adenosine A1 receptor; type: protein assay
[5] = target: Adenosine receptors; A2a & A3 (Homo sapiens) (UniProt P0DMS8+P29274); assay: Selectivity for human adenosine A3 receptor over human adenosine A2A receptor; type: protein assay
[6] = target: T3, Adenosine receptor A3 (Homo sapiens) (UniProt P0DMS8); assay: Activity at human adenosine A3 receptor assessed as inhibition of forskolin-stimulated cAMP production in CHO cells; type: functional, cell-based; design: concentration or dose not given beside the values
T3 sequence (whole entry): T2 sequence (P0DMS8 whole entry)

Ki [1] [nM]	Ki [2] [nM]	Ki [3] [nM]	Ratio Ki [4]	Ratio Ki [5]	Activity [6] [%]	SMILES
153	12100	1.7	90	7100		CNC(=O)[C@H]1O[C@@H](n2cnc3c(NOC)nc(I)nc32)[C@H](O)[C@@H]1O
1280	2680	3	427	893	81	CONc1nc(C#Cc2ccc(C(C)=O)cc2)nc2c1ncn2[C@@H]1O[C@H](CO)[C@@H](O)[C@H]1O
1190	6310	6	198	1100		CONc1nc(C#Cc2ccncc2)nc2c1ncn2[C@@H]1O[C@H](CO)[C@@H](O)[C@H]1O
1210	4290	3.8	318	1100	81	CONc1nc(C#Cc2ccccc2)nc2c1ncn2[C@@H]1O[C@@H](CO)[C@@H](O)[C@H]1O
2450	8270	23	106	360		CONc1nc(C#Cc2cccc(C(F)(F)F)c2)nc2c1ncn2[C@@H]1O[C@H](CO)[C@@H](O)[C@H]1O
95	758	5.4	18	140		CONc1nc(C#CCC(C)O)nc2c1ncn2[C@@H]1O[C@H](CO)[C@@H](O)[C@H]1O (some centres not stated)
	14700	3.3	3600	4500		CNC(=O)[C@H]1O[C@@H](n2cnc3c(NOC)nc(C#Cc4ccc(C)cc4)nc32)[C@H](O)[C@@H]1O
766	3080	3.7	207	832		CONc1nc(C#Cc2ccc(CC#N)cc2)nc2c1ncn2[C@@H]1O[C@H](CO)[C@@H](O)[C@H]1O
1420	4600	6.8	209	676		CCNC(=O)[C@H]1O[C@@H](n2cnc3c(NOC)nc(C#Cc4ccc(C)cc4)nc32)[C@H](O)[C@@H]1O
1380	35100	5.9	234	6000		CONc1nc(C#Cc2ccc(C)cc2)nc2c1ncn2[C@@H]1O[C@H](CO)[C@@H](O)[C@H]1O
22	5740	13	1.7	441		CONc1nc(C#C[Si](C)(C)C)nc2c1ncn2[C@@H]1O[C@H](CO)[C@@H](O)[C@H]1O
25	3140	23	1	136		C#Cc1nc(NOC)c2ncn([C@@H]3O[C@H](CO)[C@@H](O)[C@H]3O)c2n1
255	12500	7.9	32	1600		CONc1nc(C#Cc2cccnc2)nc2c1ncn2[C@@H]1O[C@H](CO)[C@@H](O)[C@H]1O
901	3130	5.2	173	602		CONc1nc(C#Cc2ccc(C(N)=O)cc2)nc2c1ncn2[C@@H]1O[C@H](CO)[C@@H](O)[C@H]1O
9140	16300	1.9	4800	8600	38	CNC(=O)[C@H]1O[C@@H](n2cnc3c(NOC)nc(C#Cc4ccccc4)nc32)[C@H](O)[C@@H]1O
58	12400	7.4	8	1700		CONc1nc(I)nc2c1ncn2[C@@H]1O[C@H](CO)[C@@H](O)[C@H]1O
175	6460	1.6	109	4000		CCNC(=O)[C@H]1O[C@@H](n2cnc3c(NOC)nc(C#Cc4ccccn4)nc32)[C@H](O)[C@@H]1O

Ki [1] [nM]	Ki [2] [nM]	Ki [3] [nM]	Ratio Ki [4]	Ratio Ki [5]	Activity [6] [%]	SMILES
1230	4210	4	307	1100		CCNC(=O)[C@H]1O[C@@H](n2cnc3c(NOC)nc(C#Cc4ccc(C(C)=O)cc4)nc32)[C@H](O)[C@@H]1O
437	2960	2.3	190	1300	94	CONc1nc(C#Cc2ccccn2)nc2c1ncn2[C@@H]1O[C@H](CO)[C@@H](O)[C@H]1O
282	1820	4.1	69	444		CONc1nc(C#CCCCC#N)nc2c1ncn2[C@@H]1O[C@H](CO)[C@@H](O)[C@H]1O
730	6520	39	19	167		CCCCCc1ccc(C#Cc2nc(NOC)c3ncn([C@@H]4O[C@H](CO)[C@@H](O)[C@H]4O)c3n2)cc1
			90	100		CCNC(=O)[C@H]1O[C@@H](n2cnc3c(N)nc(C#Cc4ccccc4)nc32)[C@H](O)[C@@H]1O
4090	27100	68	60	399		CCCCCc1ccc(C#Cc2nc(NOC)c3ncn([C@@H]4O[C@H](C(=O)NCC)[C@@H](O)[C@H]4O)c3n2)cc1
3990	18000	1.1	3600	16400	34	CNC(=O)[C@H]1O[C@@H](n2cnc3c(NOC)nc(C#Cc4ccccn4)nc32)[C@H](O)[C@@H]1O
1880		3.5			35	CCNC(=O)[C@H]1O[C@@H](n2cnc3c(NOC)nc(C#Cc4ccccc4)nc32)[C@H](O)[C@@H]1O
3000	18700	1.9	1600	9800		CNC(=O)[C@H]1O[C@@H](n2cnc3c(NOC)nc(C#Cc4ccc(F)cc4)nc32)[C@H](O)[C@@H]1O
1870	1780	4.3	435	414		CONc1nc(C#Cc2ccc(OC)cc2)nc2c1ncn2[C@@H]1O[C@H](CO)[C@@H](O)[C@H]1O
53	5290	2.8	19	1900		CCNC(=O)[C@H]1O[C@@H](n2cnc3c(NOC)nc(I)nc32)[C@H](O)[C@@H]1O
48100	31700	55	874	576		CCCCCc1ccc(C#Cc2nc(NOC)c3ncn([C@@H]4O[C@H](C(=O)NC)[C@@H](O)[C@H]4O)c3n2)cc1
53800	10400	2.5	21500	4200	41	CNC(=O)[C@H]1O[C@@H](n2cnc3c(NOC)nc(C#Cc4ccc(C(C)=O)cc4)nc32)[C@H](O)[C@@H]1O
97	267	2.8	35	95		CCCCC#Cc1nc(NOC)c2ncn([C@@H]3O[C@H](CO)[C@@H](O)[C@H]3O)c2n1
2790	3960	4.4	634	900		CONc1nc(C#Cc2ccc(F)cc2)nc2c1ncn2[C@@H]1O[C@H](CO)[C@@H](O)[C@H]1O
			24	23		Nc1nc(C#Cc2ccccc2)nc2c1ncn2[C@@H]1O[C@H](CO)[C@@H](O)[C@H]1O
1880	6290	3.2	587	2000		CCNC(=O)[C@H]1O[C@@H](n2cnc3c(NOC)nc(C#Cc4ccc(F)cc4)nc32)[C@H](O)[C@@H]1O
